# Data published in ChEMBL document CHEMBL1141657, “Synthesis, structure elucidation and identification of antitumoural properties of novel fused 1,2,4-triazine aryl derivatives” (Eur J Med Chem, 2008).
# The source made the active and inactive calls. The rule behind the calls is not given here.
# Columns and labels:
# SiHa [1] = test: Growth inhibition of human SiHa cells assessed as BrdU incorporation at 32.6 uM after 72 hrs by spectrophotometry; assay type: functional; conditions: read-out: GI
# Outline: (§1)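 Cells were seeded at 10⁴ cells/mL and preincubated. Compounds were dissolved in DMSO and added at two fixed concentrations, then incubated for 72 h. End-point was BrdU labelling with ELISA detection, read spectrophotometrically. Result is % growth inhibition versus untreated controls. Triplicates.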
# [2] = Growth inhibition of HSF cells assessed as BrdU incorporation at 32.6 uM after 72 hrs by spectrophotometry; assay type: cell-based; conditions: human, read-out: GI; outline: as §1
# [3] = Growth inhibition of african green monkey Vero cells assessed as BrdU incorporation at 32.6 uM after 72 hrs by spectrophotometry; assay type: cell-based; conditions: chlorocebus sabaeus, read-out: GI; outline: as §1
# [4] = Growth inhibition of human LS180 cells assessed as BrdU incorporation at 32.6 uM after 72 hrs by spectrophotometry; assay type: functional; conditions: LS180, 72 h, read-out: GI; outline: as §1
# T47D [5] = test: Growth inhibition of human T47D cells assessed as BrdU incorporation at 32.6 uM after 72 hrs by spectrophotometry; assay type: functional; conditions: read-out: GI
# Outline: (§2)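 Each cell line was seeded at 10⁴ cells per mL and preincubated. Test agents were dissolved in DMSO, added at two examined concentrations (10 and 50 per mL by mass), and incubated for 72 h. The end-point was BrdU labeling and detection kit III read on an ELISA reader. Percent growth inhibition was calculated against untreated controls, in triplicate.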
# [6] = Growth inhibition of HSF cells assessed as BrdU incorporation at 163.0 uM after 72 hrs by spectrophotometry; assay type: cell-based; conditions: human, read-out: GI; outline: as §1
# [7] = Growth inhibition of african green monkey Vero cells assessed as BrdU incorporation at 163.0 uM after 72 hrs by spectrophotometry; assay type: cell-based; conditions: chlorocebus sabaeus, read-out: GI; outline: as §1
# [8] = Growth inhibition of human LS180 cells assessed as BrdU incorporation at 163.0 uM after 72 hrs by spectrophotometry; assay type: functional; conditions: LS180, 72 h, read-out: GI; outline: as §1
# SiHa [9] = test: Growth inhibition of human SiHa cells assessed as BrdU incorporation at 163.0 uM after 72 hrs by spectrophotometry; assay type: functional; conditions: read-out: GI; outline: as §1
# T47D [10] = test: Growth inhibition of human T47D cells assessed as BrdU incorporation at 163.0 uM after 72 hrs by spectrophotometry; assay type: functional; conditions: read-out: GI; outline: as §2
# LS180 = test: Induction of DNA damage in human LS180 cells at 32.6 uM by pulsed field gel electrophoresis; assay type: functional, cell-based
# Outline: (§3)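 After treatment at 32.6, cells were washed twice with PBS. DNA was isolated with lysing buffer plus proteinase K, then purified. Cells were prepared as agarose plugs and run by pulsed field electrophoresis on a 1% agarose gel containing propidium iodide, at 120 V for 1.5 h at room temperature. Experiments were repeated three times.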
# SiHa [11] = test: Induction of DNA damage in human SiHa cells at 32.6 uM by pulsed field gel electrophoresis; assay type: functional, cell-based; outline: as §3
# T47D [12] = test: Induction of DNA damage in human T47D cells at 32.6 uM by pulsed field gel electrophoresis; assay type: functional, cell-based; outline: as §3
# [13] = Induction of apoptosis in HSF cells after 72 hrs by annexin V-propidium iodide based assay; assay type: cell-based; conditions: human
# Outline: (§4)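 Cells were exposed for 72 h, then stained with an annexin V-FITC/propidium iodide detection kit. Apoptotic cells were counted by confocal microscopy using a 460–490 nm filter: yellow nuclei were early apoptosis, red were late, and unstained cells were living. 1000 cells were analysed per measurement, three independent measurements in all. Results are mean ± SD.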
# T47D [14] = test: Induction of apoptosis in human T47D cells after 72 hrs by annexin V-propidium iodide based assay; assay type: functional; outline: as §4
# [15] = Cytotoxicity against HSF cells assessed as cell viability at 1 uM after 24 hrs by MTT assay relative to control; assay type: cell-based; conditions: human, read-out: Activity
# Outline: (§5)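 Normal human skin fibroblasts (HSF, primary line) were exposed to DMSO-dissolved compound for 24 h. Viability was read by MTT tetrazolium reduction and expressed against untreated control set at 100%.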
# [16] = Cytotoxicity against HSF cells assessed as cell viability at 50 uM after 24 hrs by MTT assay relative to control; assay type: cell-based; conditions: human, read-out: Activity; outline: as §5
# [17] = Cytotoxicity against HSF cells assessed as cell viability at 100 uM after 24 hrs by MTT assay relative to control; assay type: cell-based; conditions: human, read-out: Activity; outline: as §5
# Jurkat [18] = test: Cytotoxicity against human Jurkat cells assessed as cell viability at 1 uM after 24 hrs by MTT assay relative to control; assay type: functional; conditions: read-out: Activity
# Outline: (§6)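 Jurkat T-cell leukaemia line grown in RPMI 1640 with 10% FBS, 2 mM L-glutamine and gentamycin at 37 °C, 5% CO2, kept in log phase. Compounds were dissolved in DMSO and applied for 24 h. Cells were washed in HEPES-buffered medium (pH 7.4) and given MTT at 0.5 mg/mL for 45 min at 37 °C. Formazan was dissolved in DMSO and read at 570 nm. Viability is % of control, from three independent measurements.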
# Jurkat [19] = test: Cytotoxicity against human Jurkat cells assessed as cell viability at 50 uM after 24 hrs by MTT assay relative to control; assay type: functional; conditions: read-out: Activity; outline: as §6
# Jurkat [20] = test: Cytotoxicity against human Jurkat cells assessed as cell viability at 100 uM after 24 hrs by MTT assay relative to control; assay type: functional; conditions: read-out: Activity; outline: as §6
# [21] = Growth inhibition of human LS180 cells assessed as BrdU incorporation after 72 hrs by spectrophotometry; assay type: functional, cell-based; conditions: LS180, 72 h
# Outline: (§7)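 Cancer cells were seeded at 10⁴ cells/mL, preincubated, then exposed for 72 h to DMSO-dissolved compound. Growth was read by BrdU labelling with ELISA spectrophotometry. IC50 was taken from 72 h dose–survival curves. Triplicates.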
# SiHa [22] = test: Growth inhibition of human SiHa cells assessed as BrdU incorporation after 72 hrs by spectrophotometry; assay type: functional, cell-based; outline: as §7
# T47D [23] = test: Growth inhibition of human T47D cells assessed as BrdU incorporation after 72 hrs by spectrophotometry; assay type: functional, cell-based; outline: as §7
# Jurkat [24] = test: Cytotoxicity against human Jurkat cells assessed as decrease in cell viability after 24 hrs by MTT assay; assay type: functional, cell-based
# Outline: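 Jurkat cells grown in RPMI 1640/10% FBS at 37 °C, 5% CO2, with 24 h exposure to DMSO-dissolved compound. Read-out was MTT reduction: 0.5 mg/mL in HEPES-buffered medium for 45 min, formazan in DMSO, absorbance at 570 nm. IC50 was taken from 24 h dose–survival curves.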
smiles,measurement,setting,value
NNC(=O)c1nnc2n(c1=O)CCN2c1cccc(Cl)c1,inhibition of growth at 32.6 µM,SiHa [1],45%
same,"inhibition at 72 h, 32.6 µM",[2],0%
same,"inhibition at 72 h, 32.6 µM",[3],20%
same,inhibition of growth at 32.6 µM,[4],42%
same,inhibition of growth at 32.6 µM,T47D [5],26%
same,"inhibition at 72 h, 163 µM",[6],0%
same,"inhibition at 72 h, 163 µM",[7],29%
same,inhibition of growth at 163 µM,[8],54%
same,inhibition of growth at 163 µM,SiHa [9],63%
same,inhibition of growth at 163 µM,T47D [10],40%
same,Activity,LS180,Active
same,Activity,SiHa [11],Active
same,Activity,T47D [12],Active
same,Activity,[13],1%
same,Activity,T47D [14],8.5%
same,"viability at 24 h, 1 µM",[15],108%
same,"viability at 24 h, 50 µM",[16],113%
same,"viability at 24 h, 100 µM",[17],105%
same,viability at 1 µM,Jurkat [18],100%
same,viability at 50 µM,Jurkat [19],116%
same,viability at 100 µM,Jurkat [20],115%
same,IC50,[21],> 100 µM
same,IC50,SiHa [22],75.4 µM
same,IC50,T47D [23],> 100 µM
same,IC50,Jurkat [24],> 100 µM
